The source of these data is ChEMBL document CHEMBL4513216, “Probing the Open Global Health Chemical Diversity Library for Multistage-Active Starting Points for Next-Generation Antimalarials” (ACS Infect Dis, 2020).

The structures appear in SMILES notation.

This data set in a line: Toxicity liver stage against HepG2, at 10uM. The arrangement: test concentration 10 uM, cell line HepG2-A16-CD81EGFP. In kind it is cell-based. Conditions: human, HepG2-A16-CD81EGFP cells; read-out: INHIBITION
Summed up:
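Uninfected HepG2-A16-CD81EGFP cells, 3 × 10^3 per well, 1536-well, plated on prespotted compound at 10 μM final, parasite-free screening media added to match infected plates; puromycin 10 μM positive, DMSO 0.5% negative; run in parallel with 48 h PbLuc assay at 37 °C, 5% CO2; viability by CellTiter-Glo luminescence, normalized to controls.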

Take `Cc1nc2cc(O)nn2c(C)c1CCC(=O)N(C)Cc1cscn1`: the cytotoxicity at 10 µM is -2.64%. Next, `Cc1cc(O)cc(=O)n1CCCC(=O)Nc1n[nH]c2cc(Br)ccc12`: -16.2%; `Cc1nn(C)c(N(C)C)c1CNCCOc1ccc2c(c1)OCO2`: -1.34%.

Consider `Cc1cc(NC(=O)CN2CCc3c(nc(C(C)C)n3C)C2)n(C)n1`, for which the cytotoxicity at 10 µM was -4.94%. Under `O=C(c1cnccn1)N1CCN2C[C@H](OCc3ccccn3)C[C@H]2C1` stands -0.746%; under `Cc1ccsc1C(O)CNS(=O)(=O)Cc1ccc(F)cc1` (stereo unspecified), -4.38%; under `Cc1ccc(F)c(C(=O)N2CCN(S(C)(=O)=O)[C@@H](C)C2)c1`, -10.3%. On to `CCN(CC)C(=O)C1CCC2(CCNCC2)O1` (stereo unspecified), for which the cytotoxicity at 10 µM is -162%. Under `O=S(=O)(c1ccc(F)cc1)N1CCCC1c1cc[nH]n1` (stereo unspecified) stands -5.94%.

Take `CC(C)(C)c1nc(CN2CCN(C(=O)c3cnccn3)CC2)cs1`: the cytotoxicity at 10 µM is -5.92%.

For the molecule `CN(C)C(=O)COCc1cncc2c1CCN(Cc1cnn(C)c1)C2`, the cytotoxicity at 10 µM is -3.48%.

As for `COc1ccc(C)cc1CNC(=O)C1=NN(c2ccccc2)C(=O)CN1`, the cytotoxicity at 10 µM worked out at 12.8%.

For the molecule `c1cncc(CN2CCn3cc(CN4CCCCC4)nc3C2)c1`, the cytotoxicity at 10 µM is -102%. For the molecule `COC(=O)CCC(=O)NC(C)Cc1ccccc1Br` (stereo unspecified), the cytotoxicity at 10 µM is -6.66%. As for `COc1ccc(S(=O)(=O)N2CCC(O)(CN(C)C)C2)cc1` (stereo unspecified), the cytotoxicity at 10 µM was -3.36%.

On to `Cc1cc2nc(C(C)C)cc(NCCc3ccncc3)n2n1`, for which the cytotoxicity at 10 µM was -1.18%.

Regarding `CN(C)c1nccc(N2CCO[C@H]3CN(CC4CCOCC4)C[C@H]32)n1`, the cytotoxicity at 10 µM was -7.21%. Next, `O=C(CCc1nc(-c2cccnc2)no1)NCC1CCN(C2CC2)C1` (stereo unspecified): 0.113%; `CC(C)CCn1cc(C(C(=O)O)N2CCC(c3ccncc3)CC2)cn1` (stereo unspecified): 3.34%. Turning to `c1ccc2c(N3CCCCC3Cn3cccn3)ncnc2c1` (stereo unspecified), the cytotoxicity at 10 µM is -5.33%. Under `Cc1occc1C(=O)Nc1cc(N2CCNC2=O)ccc1Cl` stands 8.56%; under `O=C1N(Cc2cccnc2)C[C@H]2CN(S(=O)(=O)c3ccccc3)CCN12`, 1.08%; under `Cc1cc(=O)n(C)cc1NC(=O)Cc1cccc(F)c1`, -3.86%.

For `Fc1cccc(OC2CCN(Cc3ncc[nH]3)CC2)c1`, the cytotoxicity at 10 µM was -31.2%. Turning to `O=C(CCC(=O)NCc1cccc(Br)c1)NCCN1CCCC1`, the cytotoxicity at 10 µM worked out at 10%. Consider `O=C(Nc1ccccc1-c1ccccc1)NC1CCC2(C1)OCCO2` (stereo unspecified), for which the cytotoxicity at 10 µM came to 8.84%. Consider `O=C(NCC(O)c1ccc(F)cc1F)c1cccnc1O` (stereo unspecified), for which the cytotoxicity at 10 µM worked out at 7.58%. In the case of `Cc1cc(-n2cncn2)n2ncnc2n1`, the cytotoxicity at 10 µM was -4.05%. Take `C[S+]([O-])c1ccc(NC(=O)Cc2cccnc2)cc1F` (stereo unspecified): the cytotoxicity at 10 µM is -4.26%. Next, `COc1cc(C)c2c(c1C)C[C@@H](C(C)C(=O)O)CC2` (stereo partly specified): 4.98%; `c1cc(CN2CCc3ncnc(C4CCOC4)c3CC2)ccn1` (stereo unspecified): -0.703%; `COCCN1CCN(Cc2c(C)noc2C)Cc2cccnc21`: -70.1%. Under `Cc1nc(CN2C[C@@H]3CN(C(=O)c4ccoc4C)C[C@@H]3C2=O)cs1` stands -76.8%. Regarding `Cc1nnc([C@@H]2CC[C@@H]3[C@@H](CCN3C3CCOCC3)O2)o1`, the cytotoxicity at 10 µM worked out at 8.58%. `Cc1ccccc1CN(CC(=O)O)C(=O)COCC1CC1`: the cytotoxicity at 10 µM is -1.92%. Turning to `CC(C)(C)CC(=O)NCC1CCCS1` (stereo unspecified), the cytotoxicity at 10 µM was 11.2%. As to `CC(C)CC(NC(=O)c1ccco1)c1nc2cccnc2n1C` (stereo unspecified), the cytotoxicity at 10 µM came out at 6.08%. Take `Cc1cccc(OCCC(=O)N2CCN(CC(=O)NC3CC3)CC2)c1C`: the cytotoxicity at 10 µM was determined as 2.22%.

For the molecule `CNc1nc(CNC(=O)Nc2cccc(C)c2Cl)cs1`, the cytotoxicity at 10 µM was -9.04%. Under `CCC(=O)Nc1ccc2c(c1)CN(C(=O)c1ccco1)CC2` stands 5.84%; under `CN(C)C(=O)NC1COC2(CCN(Cc3ccccc3)CC2)C1` (stereo unspecified), 4.14%; under `CC1CN(C(=O)c2nccnc2N)c2ccc(F)cc2O1` (stereo unspecified), 4.28%. In the case of `Cc1ccc(CNC(=O)c2ccc(S(=O)(=O)N3C[C@H]4C[C@@H]3CN4)cc2)o1`, the cytotoxicity at 10 µM was -7.2%. `Cc1cc(C)c(CNC(=O)C(C)Oc2ccccc2F)c(=O)[nH]1` (stereo unspecified): the cytotoxicity at 10 µM amounted to 6.99%.

Turning to `CNC(=O)[C@H]1C[C@@H]2CN(S(=O)(=O)c3ccc(C)c(F)c3)C[C@@H]2N1C`, the cytotoxicity at 10 µM is -3.03%.

`COC(=O)CN1CCN(c2cccc(C)c2)CC1`: the cytotoxicity at 10 µM was 3.54%. Next, `C[C@@H](O)CNC(=O)CCc1nc2cccnc2[nH]1`: -6.9%; `Cn1cnc2c1C(COCC1CCOCC1)CN(Cc1ccccn1)C2` (stereo unspecified): -78.2%. `CNS(=O)(=O)CC(=O)N1CCC(c2ccc(F)c(F)c2)CC1`: the cytotoxicity at 10 µM is 0.696%.

Consider `CC(C(=O)NCC1CCCCC1)S(=O)(=O)Cc1csc(-c2cccs2)n1` (stereo unspecified), for which the cytotoxicity at 10 µM is -9.44%. Next, `Cc1cccc(-n2cc(C(=O)N3CCn4c(C)nnc4C3)nn2)c1`: -10.1%; `O=C(O)C1(Cc2ccccc2Cl)CCN(c2ncccc2F)CC1`: -12.3%; `O=C(Cc1ccccc1F)N1C[C@@H]2COC[C@]2(COc2cccnc2)C1`: 9.29%. Next, `CN(C)Cc1cccc(C(=O)N2CCCC(n3cncn3)C2)c1` (stereo unspecified): -5.87%. Under `CCOc1cc(C(=O)n2cccn2)cc(OCC)c1OCC` stands 2.83%. For the molecule `COc1cccc(C2(CNC(C)c3nnc(C)o3)CCCC2)c1` (stereo unspecified), the cytotoxicity at 10 µM was -1.64%.

Turning to `CCCn1nc2c(cc1=O)CN(Cc1ncc(C(C)(C)C)o1)CC2`, the cytotoxicity at 10 µM was -7.17%. In the case of `COc1cccc(C(=O)N2CCCC(C(=O)CCc3ccccc3)C2)c1` (stereo unspecified), the cytotoxicity at 10 µM is -20%. For the molecule `CC(C)COC(=O)N1CCCN(C(=O)c2ccnc(N(C)C)c2)CC1`, the cytotoxicity at 10 µM is -15.1%. For `CC(C)COC(=O)N1CCN(C(=O)c2ccc3nccn3c2)CC1`, the cytotoxicity at 10 µM amounted to 12.6%. For the molecule `Cc1ccc(C(=O)N2CC(C(N)=O)O[C@H](C)C2)c(F)c1` (stereo partly specified), the cytotoxicity at 10 µM is -5.43%. For the molecule `Cc1ccc(CNC(C)(C)c2noc(C(C)(C)C)n2)o1`, the cytotoxicity at 10 µM was -9.02%. Under `O=C1CO[C@@H]2CN(C(=O)CCc3ccccc3)C[C@H]2N1` stands 6.06%; under `CC(=O)N1CCN(Cc2ccc(Cl)c(F)c2)CC(O)C1` (stereo unspecified), -1.48%. Next, `Cc1ccc(C(=O)Nc2c(C(=O)N(C)C)nn(C)c2C)cc1C`: 11.8%.

In the case of `CCN(CC(=O)NC1(C)CCS(=O)(=O)C1)Cc1ccc(OC)c(F)c1` (stereo unspecified), the cytotoxicity at 10 µM is -9.44%.

On to `CCCN(Cc1nc(-c2ccoc2)oc1C)CC1CCCO1` (stereo unspecified), for which the cytotoxicity at 10 µM worked out at 2.4%. As for `O=S(=O)(c1cccs1)N1CCCn2nnc(CN3CCCCC3)c2C1`, the cytotoxicity at 10 µM is -17.5%. In the case of `COCC1COCCC12CCN(C(=O)Cc1cccc(OC)c1)CC2` (stereo unspecified), the cytotoxicity at 10 µM was -2.56%.

As for `Cn1cccc1C(=O)N1CCCC1c1ccc(CN2CCOCC2)cn1` (stereo unspecified), the cytotoxicity at 10 µM is 1.43%. Turning to `OCC1CCCN1c1cc(NCCc2ccccn2)ncn1` (stereo unspecified), the cytotoxicity at 10 µM was -0.813%. Under `COCCN1C[C@@H]2[C@@H](OC)CCN(Cc3cccs3)[C@@H]2C1` stands 3.86%. Next, `CC(C)C(=O)NS(=O)(=O)c1ccc2c(c1)N(C)CCC2`: -0.447%; `COCC1CCCCN1Cc1nc(-c2ccoc2)oc1C` (stereo unspecified): 1.93%. Next, `Cc1nsc(N2CCCN(C(=O)c3ccc4[nH]ccc4c3)CC2)n1`: 0.997%; `CN(C(=O)Nc1cccnc1)C1CCN(c2ccc(Cl)cc2)CC1`: -2.46%; `N#CC(NC(=O)CCC1CCC1)c1cnn(-c2ccccc2)c1` (stereo unspecified): -2.65%. `COc1ccc(NC(=O)CCN2CC=C(c3cnn(C)c3)CC2)c(C)c1`: the cytotoxicity at 10 µM is -4.08%. `CN(C)C(=O)CO[C@H]1COCCN(C2CCOCC2)C1`: the cytotoxicity at 10 µM is 3.64%. For the molecule `O=C(NCCOc1ncc(Cl)cc1Cl)c1cccnc1`, the cytotoxicity at 10 µM is -3.23%. Consider `CS(=O)(=O)c1cc(NC(=O)COc2ccccc2F)cc(C(=O)O)c1`, for which the cytotoxicity at 10 µM is -9.24%. For the molecule `CCOCC1CN(Cc2ccco2)Cc2nccn2C1` (stereo unspecified), the cytotoxicity at 10 µM is -142%. Next, `COc1ccccc1CNC(=O)CN(C)C(C)c1nccs1` (stereo unspecified): 1.81%; `Cc1cc(NC(=O)NC(C)(C)c2nc(C)c(C)s2)no1`: -1.95%; `CS(=O)(=O)NCCC1CCCN(Cc2ccccc2F)C1` (stereo unspecified): -1.25%.

For `Cc1cc(C(=O)NC2(C#N)CCSCC2)n(C)n1`, the cytotoxicity at 10 µM was 22.1%. Next, `Cc1cc(-c2nccs2)nc(C2CCN(Cc3cccs3)CC2)n1`: 6.81%; `O=C1OCCN1c1cccc(CNS(=O)(=O)Cc2ccc(F)cc2)c1`: 4.77%. Under `CN1CC(c2ccccc2)CC12CCN(C(=O)c1ccc(Cl)cn1)CC2` (stereo unspecified) stands 3.62%; under `Cc1nc(S(=O)(=O)NCCC(=O)NCc2ccc(C#N)cc2)cn1C`, 5.17%; under `CN1C(=O)C2(NC(=O)c3ccccc3O2)c2ccccc21` (stereo unspecified), -7.65%.

Consider `O=C(NCc1ccc(-n2cncn2)nc1)N(CC1CCOC1)C1CC1` (stereo unspecified), for which the cytotoxicity at 10 µM worked out at 1.74%.

With `Cc1nc(CNC(=O)Nc2cc(C(F)(F)F)c[nH]c2=O)cs1`, the cytotoxicity at 10 µM stood at 0.868%. With `Cc1noc([C@H]2COC[C@H]3CN(C(=O)Cc4cccc(F)c4)C[C@H]32)n1`, the cytotoxicity at 10 µM came to 6.93%. Consider `COc1ccc(CN(C)[C@@H]2COC[C@H]2c2ccc(F)cc2)cc1`, for which the cytotoxicity at 10 µM came to 10.9%. Under `CC(CS(C)(=O)=O)N(C(=O)CCc1cccc(F)c1)C1CC1` (stereo unspecified) stands -6.77%.
